ChEMBL document CHEMBL4364341, “Radiosensitization of Head and Neck Squamous Cell Carcinoma (HNSCC) by a Podophyllotoxin” (ACS Med Chem Lett, 2019)
Activity calls are given as the source filed them. No cut-off for these calls is given here.

What was measured:
FaDu [1] = experiment: Synergistic antiproliferative activity against human FADU cells assessed as reduction in cell viability at 1 uM preincubated for 1 hr followed by irradiation with 2.5 Gy IR and measured after 6 days by MTT assay relative to control; format: functional; conditions: light or radiation study
Method in brief: (§1)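 FaDu or SCC-25 cells were grown in DMEM with 10% FBS at 37 °C and 5% CO2. They were seeded at 1000 cells/well in 96-well plates for 24 h, then dosed with compound (fresh DMSO stock diluted in medium) or vehicle. After 1 h, X-rays were given with a sliding 5 mm lead shield, so one plate held 0, 2.5, 5 and 10 Gy columns. After 6 days, MTT (0.5 mg/mL, 45 min) was added, then DMSO, and A570 was read. Values were normalised to the unirradiated vehicle control. Fractional inhibition = 1 − surviving fraction.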

FaDu [2] = experiment: Synergistic antiproliferative activity against human FADU cells assessed as combination index at 5 uM preincubated for 1 hr followed by irradiation with 5 Gy IR and measured after 6 days by MTT assay; format: functional
Method in brief: (§2)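 Combination index was calculated by the Chou–Talalay median-effect method from the 6-day MTT viability data of the single-plate compound/X-ray (2.5, 5, 10 Gy) design. CI < 1 denotes synergy, CI = 1 additivity and CI > 1 antagonism.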

FaDu [3] = experiment: Synergistic antiproliferative activity against human FADU cells assessed as fractional inhibition at 0.05 uM preincubated for 1 hr followed by irradiation with 2.5 Gy IR and measured after 6 days by MTT assay (reference value: 0.131); format: functional; method in brief: as §1
FaDu [4] = experiment: Synergistic antiproliferative activity against human FADU cells assessed as fractional inhibition at 0.005 uM preincubated for 1 hr followed by irradiation with 5 Gy IR and measured after 6 days by MTT assay (reference value: 0.097); format: functional; method in brief: as §1
FaDu [5] = experiment: Synergistic antiproliferative activity against human FADU cells assessed as fractional inhibition at 0.005 uM preincubated for 1 hr followed by irradiation with 10 Gy IR and measured after 6 days by MTT assay (reference value: 0.388); format: functional; method in brief: as §1
FaDu [6] = experiment: Synergistic antiproliferative activity against human FADU cells assessed as fractional inhibition at 0.05 uM preincubated for 1 hr followed by irradiation with 10 Gy IR and measured after 6 days by MTT assay (reference value: 0.388); format: functional; method in brief: as §1
FaDu [7] = experiment: Synergistic antiproliferative activity against human FADU cells assessed as fractional inhibition at 5 uM preincubated for 1 hr followed by irradiation with 10 Gy IR and measured after 6 days by MTT assay (reference value: 0.388); format: functional; method in brief: as §1
FaDu [8] = experiment: Synergistic antiproliferative activity against human FADU cells assessed as combination index at 0.5 uM preincubated for 1 hr followed by irradiation with 5 Gy IR and measured after 6 days by MTT assay; format: functional; method in brief: as §2
FaDu [9] = experiment: Synergistic antiproliferative activity against human FADU cells assessed as combination index at 0.5 uM preincubated for 1 hr followed by irradiation with 10 Gy IR and measured after 6 days by MTT assay; format: functional; method in brief: as §2
FaDu [10] = experiment: Synergistic antiproliferative activity against human FADU cells assessed as combination index at 5 uM preincubated for 1 hr followed by irradiation with 10 Gy IR and measured after 6 days by MTT assay; format: functional; method in brief: as §2
SCC-25 [11] = experiment: Synergistic antiproliferative activity against human SCC25 cells assessed as fractional inhibition at 0.5 uM preincubated for 1 hr followed by irradiation with 2.5 Gy IR and measured after 6 days by MTT assay (reference value: 0.011); format: functional
Method in brief: (§3)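 SCC-25 cells seeded 1000/well in 96-well plates in DMEM/10% FBS and left 24 h. Drug or vehicle added, then after 1 h X-irradiated to 2.5, 5 or 10 Gy on one plate using a shifted lead shield. Plates incubated 6 days, then MTT (0.5 mg/mL, 45 min), DMSO solubilisation, absorbance at 570 nm. Fractional inhibition = 1 − fraction of surviving cells.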

SCC-25 [12] = experiment: Synergistic antiproliferative activity against human SCC25 cells assessed as fractional inhibition at 0.05 uM preincubated for 1 hr followed by irradiation with 5 Gy IR and measured after 6 days by MTT assay (reference value: 0.133); format: functional; method in brief: as §3
SCC-25 [13] = experiment: Synergistic antiproliferative activity against human SCC25 cells assessed as fractional inhibition at 0.5 uM preincubated for 1 hr followed by irradiation with 5 Gy IR and measured after 6 days by MTT assay (reference value: 0.133); format: functional; method in brief: as §3
SCC-25 [14] = experiment: Synergistic antiproliferative activity against human SCC25 cells assessed as fractional inhibition at 5 uM preincubated for 1 hr followed by irradiation with 5 Gy IR and measured after 6 days by MTT assay (reference value: 0.133); format: functional; method in brief: as §3
SCC-25 [15] = experiment: Synergistic antiproliferative activity against human SCC25 cells assessed as combination index at 0.05 uM preincubated for 1 hr followed by irradiation with 2.5 Gy IR and measured after 6 days by MTT assay; format: functional
Method in brief: (§4)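 SCC-25 cells grown in DMEM with 10% FBS at 37 °C, 5% CO2, seeded 1000 cells/well in 96-well plates and left 24 h. Drug in DMSO, diluted in complete medium, added 1 h before X-irradiation. A movable 5 mm lead shield gave 0, 2.5, 5 or 10 Gy on one plate. After 6 days, MTT readout at 570 nm. Combination index by Chou–Talalay from viability data.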

SCC-25 [16] = experiment: Synergistic antiproliferative activity against human SCC25 cells assessed as combination index at 5 uM preincubated for 1 hr followed by irradiation with 5 Gy IR and measured after 6 days by MTT assay; format: functional; method in brief: as §4
FaDu [17] = experiment: Synergistic induction of cell cycle arrest in human FADU cells at 0.5 uM followed by irradiation with 5Gy IR incubated for 6 hrs by propidium iodide staining based flow cytometry; format: functional
Method in brief: (§5)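 FaDu or SCC-25 cells, untreated, given 5 Gy IR, drug, or drug plus 5 Gy. Cell-cycle distribution by propidium iodide staining and flow cytometry at 6 h and 24 h after treatment. G0/G1, S and G2/M fractions compared with control by t test.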

FaDu [18] = experiment: Synergistic induction of cell cycle arrest in human FADU cells assessed as decrease in accumulation at G0/G1 phase at 0.5 uM followed irradiation with 5Gy IR incubated for 24 hrs by propidium iodide staining based flow cytometry; format: functional; method in brief: as §5
SCC-25 [19] = experiment: Synergistic induction of cell cycle arrest in human SCC25 cells assessed as increase in accumulation at G2/M phase at 0.5 uM followed irradiation with 5Gy IR incubated for 24 hrs by propidium iodide staining based flow cytometry; format: functional; method in brief: as §5
FaDu [20] = experiment: Synergistic induction of apoptosis in human FADU cells at 0.5 uM followed irradiation with 5Gy IR incubated for 48 hrs by annexin V FITC and propidium iodide staining based flow cytometry; format: functional
Method in brief: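 FaDu or SCC-25 cells, untreated, given 5 Gy IR, drug, or both. Apoptotic cells measured by annexin V flow cytometry 48 h after treatment. Percentage compared with control by t test.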

SCC-25 [21] = experiment: Inhibition of cell migration in human SCC25 cells at 0.5 uM incubated for 12 and 24 hrs by microscopic analysis; format: functional, cell-based
Method in brief: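 Scratch assay: 10^5 cells/well were grown to confluence in 12-well plates, with mitomycin C to block proliferation. Cells were treated with compound for 24 h, with or without 5 Gy IR, then scratched with a pipette tip, washed with PBS and given fresh medium. Imaging was at 0, 6, 12 and 24 h. % migration = gap decrease relative to the 0 h gap.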

COc1ccc2c(c1)N(CCO)C1=C(C(=O)OC1)C2c1ccccc1 (stereo unspecified)
inhibition at 1 µM (FaDu [1]): 30% | CI (FaDu [2]): 0.324 | fractional inhibitory concentration index (FICI) (FaDu [3]): 0.383 | fractional inhibitory concentration index (FICI) (FaDu [4]): 0.136 | fractional inhibitory concentration index (FICI) (FaDu [5]): 0.346 | fractional inhibitory concentration index (FICI) (FaDu [6]): 0.452 | fractional inhibitory concentration index (FICI) (FaDu [7]): 0.681 | CI (FaDu [8]): 0.603 | CI (FaDu [9]): 0.319 | CI (FaDu [10]): 0.314 | fractional inhibitory concentration index (FICI) (SCC-25 [11]): 0.452 | fractional inhibitory concentration index (FICI) (SCC-25 [12]): 0.05 | fractional inhibitory concentration index (FICI) (SCC-25 [13]): 0.658 | fractional inhibitory concentration index (FICI) (SCC-25 [14]): 0.728 | CI (SCC-25 [15]): 0.835 | CI (SCC-25 [16]): 0.652 | Activity (FaDu [17]): inactive | Activity (FaDu [18]): Active | fold change (FC) (SCC-25 [19]): 2 | fold change (FC) (FaDu [20]): 3 | inhibition (SCC-25 [21]): inactive
